Tests used:
[1] = tested on: Schistosoma japonicum; test: Antischistosomal activity against Schistosoma japonicum infected mouse assessed as reduction in number of worms at 50 mg/kg, po single dose; type: functional
[2] = tested on: Salmonella typhimurium; test: Mutagenic activity in Salmonella typhimurium TA-98 at 60 nmol/plate by Ames test; type: toxicity, organism-based; conditions: salmonella enterica subsp. enterica serovar typhimurium
Method in brief: (§1)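 Ames plate-incorporation assay in Salmonella typhimurium TA-98 or TA-100 without rat liver S9. Compound was dissolved in Me2SO, with final Me2SO held at 0.1 mL per 15 mL medium on every plate, controls included. The top level tested was near that giving 10% growth inhibition. Read-out was revertant count in excess of solvent controls.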

[3] = tested on: Salmonella typhimurium; test: Mutagenic activity in Salmonella typhimurium TA-98 at 60 nmol/plate by Ames test in presence of rat liver microsomes S9 fraction; type: toxicity, organism-based; conditions: salmonella enterica subsp. enterica serovar typhimurium
Method in brief: as §1, with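 “with” for “without”, “microsomal S9 fraction.” for “S9.”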

[4] = tested on: Salmonella typhimurium; test: Mutagenic activity in Salmonella typhimurium TA-100 at 17 nmol/plate by Ames test; type: toxicity, organism-based; conditions: salmonella enterica subsp. enterica serovar typhimurium; method in brief: as §1
[5] = tested on: Salmonella typhimurium; test: Mutagenic activity in Salmonella typhimurium TA-98 at 17 nmol/plate by Ames test in presence of rat liver microsomes S9 fraction; type: toxicity, organism-based; conditions: salmonella enterica subsp. enterica serovar typhimurium
Method in brief: as §1, with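 “with” for “without”, “microsomal S9 fraction.” for “S9.”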

[6] = tested on: Schistosoma japonicum; test: Antischistosomal activity against Schistosoma japonicum infected mouse assessed as mouse with parasital cures at 125 mg/kg, po single dose; type: functional
[7] = tested on: Schistosoma japonicum; test: Antischistosomal activity against Schistosoma japonicum infected mouse assessed as reduction in number of worms at 250 mg/kg, po single dose; type: functional
[8] = tested on: Salmonella typhimurium; test: Mutagenic activity in Salmonella typhimurium TA-98 at 17 nmol/plate by Ames test; type: toxicity, organism-based; conditions: salmonella enterica subsp. enterica serovar typhimurium; method in brief: as §1
[9] = tested on: Salmonella typhimurium; test: Mutagenic activity in Salmonella typhimurium TA-100 at 60 nmol/plate by Ames test; type: toxicity, organism-based; conditions: salmonella enterica subsp. enterica serovar typhimurium; method in brief: as §1
[10] = tested on: Schistosoma japonicum; test: Antischistosomal activity against Schistosoma japonicum infected mouse assessed as mouse with parasital cures at 500 mg/kg, po single dose; type: functional
[11] = tested on: Salmonella typhimurium; test: Mutagenic activity in Salmonella typhimurium TA-100 at 60 nmol/plate by Ames test in presence of rat liver microsomes S9 fraction; type: toxicity, organism-based; conditions: salmonella enterica subsp. enterica serovar typhimurium
Method in brief: as §1, with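 “with” for “without”, “microsomal S9 fraction.” for “S9.”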

[12] = tested on: Schistosoma japonicum; test: Antischistosomal activity against Schistosoma japonicum infected mouse assessed as reduction in number of worms at 500 mg/kg, po single dose; type: functional
[13] = tested on: Salmonella typhimurium; test: Mutagenic activity in Salmonella typhimurium TA-100 at 17 nmol/plate by Ames test in presence of rat liver microsomes S9 fraction; type: toxicity, organism-based; conditions: salmonella enterica subsp. enterica serovar typhimurium
Method in brief: as §1, with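 “with” for “without”, “microsomal S9 fraction.” for “S9.”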

[14] = tested on: Schistosoma japonicum; test: Antischistosomal activity against Schistosoma japonicum infected mouse assessed as mouse with parasital cures at 250 mg/kg, po single dose; type: functional
[15] = tested on: Schistosoma japonicum; test: Antischistosomal activity against Schistosoma japonicum infected mouse assessed as reduction in number of worms at 125 mg/kg, po single dose; type: functional
[16] = tested on: Schistosoma japonicum; test: Antischistosomal activity against Schistosoma japonicum infected mouse assessed as mouse with parasital cures at 50 mg/kg, po single dose; type: functional
[17] = tested on: Salmonella typhimurium; test: Mutagenic activity in Salmonella typhimurium TA-98 at 53 nmol/plate by Ames test in presence of rat liver microsomes S9 fraction; type: toxicity, organism-based; conditions: salmonella enterica subsp. enterica serovar typhimurium
[18] = tested on: Schistosoma japonicum; test: Antischistosomal activity against Schistosoma japonicum infected mouse assessed as reduction in number of worms at 10 mg/kg, po single dose; type: functional
[19] = tested on: Salmonella typhimurium; test: Mutagenic activity in Salmonella typhimurium TA-98 at 5 nmol/plate by Ames test in presence of rat liver microsomes S9 fraction; type: toxicity, organism-based; conditions: salmonella enterica subsp. enterica serovar typhimurium
[20] = tested on: Schistosoma japonicum; test: Antischistosomal activity against Schistosoma japonicum infected mouse assessed as mouse with parasital cures at 10 mg/kg, po single dose; type: functional
[21] = tested on: Salmonella typhimurium; test: Mutagenic activity in Salmonella typhimurium TA-100 at 16 nmol/plate by Ames test; type: toxicity, organism-based; conditions: salmonella enterica subsp. enterica serovar typhimurium
[22] = tested on: Schistosoma japonicum; test: Antischistosomal activity against Schistosoma japonicum infected mouse assessed as mouse with parasital cures at 5 mg/kg, po single dose; type: functional
[23] = tested on: Salmonella typhimurium; test: Mutagenic activity in Salmonella typhimurium TA-98 at 53 nmol/plate by Ames test; type: toxicity, organism-based; conditions: salmonella enterica subsp. enterica serovar typhimurium
[24] = tested on: Schistosoma japonicum; test: Antischistosomal activity against Schistosoma japonicum infected mouse assessed as reduction in number of worms at 5 mg/kg, po single dose; type: functional
[25] = tested on: Salmonella typhimurium; test: Mutagenic activity in Salmonella typhimurium TA-100 at 5 nmol/plate by Ames test; type: toxicity, organism-based; conditions: salmonella enterica subsp. enterica serovar typhimurium
[26] = tested on: Salmonella typhimurium; test: Mutagenic activity in Salmonella typhimurium TA-100 at 16 nmol/plate by Ames test in presence of rat liver microsomes S9 fraction; type: toxicity, organism-based; conditions: salmonella enterica subsp. enterica serovar typhimurium
[27] = tested on: Salmonella typhimurium; test: Mutagenic activity in Salmonella typhimurium TA-100 at 5 nmol/plate by Ames test in presence of rat liver microsomes S9 fraction; type: toxicity, organism-based; conditions: salmonella enterica subsp. enterica serovar typhimurium
[28] = tested on: Salmonella typhimurium; test: Mutagenic activity in Salmonella typhimurium TA-100 at 158 nmol/plate by Ames test; type: toxicity, organism-based; conditions: salmonella enterica subsp. enterica serovar typhimurium
[29] = tested on: Schistosoma japonicum; test: Antischistosomal activity against Schistosoma japonicum infected mouse assessed as mouse with parasital cures at 7 mg/kg, po single dose; type: functional
[30] = tested on: Salmonella typhimurium; test: Mutagenic activity in Salmonella typhimurium TA-98 at 158 nmol/plate by Ames test in presence of rat liver microsomes S9 fraction; type: toxicity, organism-based; conditions: salmonella enterica subsp. enterica serovar typhimurium
[31] = tested on: Salmonella typhimurium; test: Mutagenic activity in Salmonella typhimurium TA-98 at 158 nmol/plate by Ames test; type: toxicity, organism-based; conditions: salmonella enterica subsp. enterica serovar typhimurium
[32] = tested on: Salmonella typhimurium; test: Mutagenic activity in Salmonella typhimurium TA-100 at 53 nmol/plate by Ames test in presence of rat liver microsomes S9 fraction; type: toxicity, organism-based; conditions: salmonella enterica subsp. enterica serovar typhimurium
[33] = tested on: Salmonella typhimurium; test: Mutagenic activity in Salmonella typhimurium TA-100 at 158 nmol/plate by Ames test in presence of rat liver microsomes S9 fraction; type: toxicity, organism-based; conditions: salmonella enterica subsp. enterica serovar typhimurium
[34] = tested on: Schistosoma japonicum; test: Antischistosomal activity against Schistosoma japonicum infected mouse assessed as mouse with parasital cures at 20 mg/kg, po single dose; type: functional
[35] = tested on: Salmonella typhimurium; test: Mutagenic activity in Salmonella typhimurium TA-98 at 16 nmol/plate by Ames test in presence of rat liver microsomes S9 fraction; type: toxicity, organism-based; conditions: salmonella enterica subsp. enterica serovar typhimurium
[36] = tested on: Salmonella typhimurium; test: Mutagenic activity in Salmonella typhimurium TA-100 at 53 nmol/plate by Ames test; type: toxicity, organism-based; conditions: salmonella enterica subsp. enterica serovar typhimurium
[37] = tested on: Schistosoma japonicum; test: Antischistosomal activity against Schistosoma japonicum infected mouse assessed as reduction in number of worms at 20 mg/kg, po single dose; type: functional
[38] = tested on: Salmonella typhimurium; test: Mutagenic activity in Salmonella typhimurium TA-98 at 5 nmol/plate by Ames test; type: toxicity, organism-based; conditions: salmonella enterica subsp. enterica serovar typhimurium
[39] = tested on: Salmonella typhimurium; test: Mutagenic activity in Salmonella typhimurium TA-98 at 16 nmol/plate by Ames test; type: toxicity, organism-based; conditions: salmonella enterica subsp. enterica serovar typhimurium
[40] = tested on: Schistosoma japonicum; test: Antischistosomal activity against Schistosoma japonicum infected mouse assessed as reduction in number of worms at 7 mg/kg, po single dose; type: functional

## O=C=Nc1ccc(Nc2ccc([N+](=O)[O-])cc2)cc1
[1]
  inhibition in vivo at 50 mg/kg: 0%
[2]
  Activity: Toxic
[3]
  Activity: Toxic
[4]
  Activity: Toxic
[5]
  Activity: Toxic
[6]
  Activity: 0%
[7]
  inhibition in vivo at 250 mg/kg: 0%
[8]
  Activity: Toxic
[9]
  Activity: Toxic
[10]
  Activity: 0%
[11]
  Activity: Toxic
[12]
  inhibition in vivo at 500 mg/kg: 0%
[13]
  Activity: Toxic
[14]
  Activity: 0%
[15]
  inhibition in vivo at 125 mg/kg: 0%
[16]
  Activity: 0%

## O=[N+]([O-])c1ccc(Nc2ccc(N=C=S)cc2)cc1 [AMOSCANATE]
[17]
  Activity: Non-toxic
[18]
  inhibition in vivo at 10 mg/kg: 99%
[19]
  Activity: Non-toxic
[20]
  Activity: 92%
[21]
  Activity: Non-toxic
[22]
  Activity: 14%
[23]
  Activity: Non-toxic
[24]
  inhibition in vivo at 5 mg/kg: 68%
[25]
  Activity: Non-toxic
[26]
  Activity: Non-toxic
[27]
  Activity: Non-toxic
[28]
  Activity: Non-toxic
[29]
  Activity: 25%
[30]
  Activity: Non-toxic
[31]
  Activity: Non-toxic
[32]
  Activity: Non-toxic
[33]
  Activity: Non-toxic
[34]
  Activity: 100%
[35]
  Activity: Non-toxic
[36]
  Activity: Non-toxic
[37]
  inhibition in vivo at 20 mg/kg: 100%
[38]
  Activity: Non-toxic
[39]
  Activity: Non-toxic
[40]
  inhibition in vivo at 7 mg/kg: 82%
